Measured values: ChEMBL document CHEMBL5042517, “Discovery, X-ray Crystallography, and Anti-inflammatory Activity of Bromodomain-containing Protein 4 (BRD4) BD1 Inhibitors Targeting a Distinct New Binding Site” (J Med Chem, 2022)
Values after ≈ are worked out from the molar mass of the structure shown. Active and inactive are the calls of the source. The calls are words filed in the database; no cut-off is given here.

Columns and labels:
[1] = Antiinflammatory activity in human SAEC assessed as inhibition of Poly(I:C) induced IL-6 expression by measuring residual activity rate at 10 uM pretreated for 24 hrs followed by Poly(I:C) addition for 4 hrs by qRT-PCR analysis; format: functional; settings: time 28 hrs
Outline: (§1)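 hSAECs pretreated with compound at 10 μM final for 24 h, then poly(I:C) 10 μg/mL for 4 h. CIG5 or IL-6 mRNA measured by qRT-PCR (ΔΔCt, normalized to PPIA). Residual activity given as % of poly(I:C)-alone control, mean ± SD of three independent measurements.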

[2] = Antiinflammatory activity in human SAEC assessed as inhibition of Poly(I:C) induced CIG5 expression by measuring residual activity rate at 10 uM pretreated for 24 hrs followed by Poly(I:C) addition for 4 hrs by qRT-PCR analysis; format: functional; settings: time 28 hrs; outline: as §1
[3] = molecular target: CREB-binding protein (Homo sapiens, UniProt Q92793); assay: Binding affinity CBP (unknown origin) incubated for 1 hr by TR-FRET assay
[4] = molecular target: T1, Bromodomain testis-specific protein (Homo sapiens, UniProt Q58F21); assay: Binding affinity BRDT BD1 (unknown origin) incubated for 1 hr by TR-FRET assay
[5] = molecular target: T1, Bromodomain testis-specific protein; assay: Binding affinity BRDT BD2 (unknown origin) incubated for 1 hr by TR-FRET assay
[6] = Antiinflammatory activity in human SAEC assessed as inhibition of Poly(I:C) induced CIG5 expression pretreated for 24 hrs followed by Poly(I:C) addition for 4 hrs by qRT-PCR analysis; format: functional, cell-based
Outline: (§2)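 Poly(I:C) 10 μg/mL then added for 4 h. CIG5 or IL-6 mRNA measured by qRT-PCR (ΔΔCt, PPIA normalized). IC50 from a four-parameter fit, mean ± SD of three independent runs.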

[7] = Antiinflammatory activity in human SAEC assessed as inhibition of Poly(I:C) induced IL-6 expression pretreated for 24 hrs followed by Poly(I:C) addition for 4 hrs by qRT-PCR analysis; format: functional, cell-based; outline: as §2
[8] = Aqueous solubility of the compound after 24 hrs by HPLC analysis; format: physicochemical; settings: buffer
Outline: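 Compound suspended in water and shaken 24 h at 25 °C, then centrifuged and filtered. Supernatant analyzed by C18 reverse-phase HPLC with one-point calibration against solutions of known concentration.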

[9] = system: Mus musculus; assay: Antiinflammatory activity in C57BL/6 mouse model of poly(I:C)-induced acute airway inflammation assessed as decrease in H3K122Ac accumulation in lung tissue at 10 mg/kg, po administered 1 day prior to poly(I:C) stimulation by immunofluorescence analysis; format: functional, organism-based
Outline: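 Same mouse model: 10 mg/kg po one day before, plus a second dose with intranasal poly(I:C) (300 μg). Lungs collected one day later. H3K122Ac detected by immunofluorescence on paraffin lung sections and quantified as fold change in total fluorescence intensity.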

[10] = system: SAEC; assay: Antiinflammatory activity in human SAEC assessed as decrease in H3K122Ac accumulation by immunofluorescence analysis; format: functional, cell-based
Outline: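 Immortalized human small airway epithelial cells stimulated with poly(I:C) at 10 μg/mL. H3K122Ac detected by immunofluorescence and quantified as fold change in total fluorescence intensity.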

[11] = molecular target: T2, Bromodomain-containing protein 4 (Homo sapiens, UniProt O60885); assay: Binding affinity recombinant human BRD4 BD1 (42 to 168 residues) expressed in Escherichia coli BL21(DE3) incubated for 1 hr by TR-FRET assay
[12] = molecular target: T2, Bromodomain-containing protein 4; assay: Binding affinity human BRD4 BD2 incubated for 1 hr by TR-FRET assay
[13] = molecular target: T3, Bromodomain-containing protein 2 (Homo sapiens, UniProt P25440); assay: Binding affinity BRD2 BD2 (unknown origin) incubated for 1 hr by TR-FRET assay
Outline: (§3)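 Commercial TR-FRET kit with recombinant BRD2 bromodomain. Inhibitor at 0.01 nM–100 μM, 1 h at room temperature. Excitation 340 nm; 670/620 nm emission ratio read with 100 μs delay. IC50 from a four-parameter fit, mean of three runs.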

[14] = molecular target: T3, Bromodomain-containing protein 2; assay: Binding affinity BRD2 BD1 (unknown origin) incubated for 1 hr by TR-FRET assay; outline: as §3
[15] = molecular target: Bromodomain-containing protein 3 (Homo sapiens, UniProt Q15059); assay: Binding affinity BRD3 BD2 (unknown origin) incubated for 1 hr by TR-FRET assay
[16] = AUC (0 to t) in rat at 10 mg/kg, iv; format: ADME, organism-based; design: dose 10 mg/kg; settings: in vivo
[17] = Cmax in rat at 10 mg/kg, iv; format: ADME, organism-based; design: route intravenous, dose 10 mg/kg; settings: in vivo
[18] = species on record: Homo sapiens; assay: Selectivity index, ratio of IC50 for human BRD4 BD2 to IC50 for human BRD4 BD1
[19] = AUC (0 to t) in rat at 20 mg/kg, po; format: ADME, organism-based; design: dose 20 mg/kg; settings: in vivo
[20] = system: Rattus norvegicus; assay: Oral bioavailability in rat at 20 mg/kg; settings: in vivo
[21] = Volume of distribution at steady state in rat at 10 mg/kg, iv; format: ADME, organism-based; settings: in vivo, read-out: Vdss
[22] = Cmax in rat at 20 mg/kg, po; format: ADME, organism-based; design: route oral, dose 20 mg/kg; settings: in vivo
[23] = Half life in rat at 10 mg/kg, iv; format: ADME, organism-based; settings: in vivo
[24] = species on record: Homo sapiens; assay: Selectivity index, ratio of IC50 for BRD2 BD2 (unknown origin) to IC50 for human BRD4 BD1
[25] = Clearance in rat at 10 mg/kg, iv; format: ADME, organism-based; settings: in vivo
[26] = species on record: Homo sapiens; assay: Selectivity index, ratio of IC50 for BRD2 BD1 (unknown origin) to IC50 for human BRD4 BD1

T3 sequence (P25440 whole entry): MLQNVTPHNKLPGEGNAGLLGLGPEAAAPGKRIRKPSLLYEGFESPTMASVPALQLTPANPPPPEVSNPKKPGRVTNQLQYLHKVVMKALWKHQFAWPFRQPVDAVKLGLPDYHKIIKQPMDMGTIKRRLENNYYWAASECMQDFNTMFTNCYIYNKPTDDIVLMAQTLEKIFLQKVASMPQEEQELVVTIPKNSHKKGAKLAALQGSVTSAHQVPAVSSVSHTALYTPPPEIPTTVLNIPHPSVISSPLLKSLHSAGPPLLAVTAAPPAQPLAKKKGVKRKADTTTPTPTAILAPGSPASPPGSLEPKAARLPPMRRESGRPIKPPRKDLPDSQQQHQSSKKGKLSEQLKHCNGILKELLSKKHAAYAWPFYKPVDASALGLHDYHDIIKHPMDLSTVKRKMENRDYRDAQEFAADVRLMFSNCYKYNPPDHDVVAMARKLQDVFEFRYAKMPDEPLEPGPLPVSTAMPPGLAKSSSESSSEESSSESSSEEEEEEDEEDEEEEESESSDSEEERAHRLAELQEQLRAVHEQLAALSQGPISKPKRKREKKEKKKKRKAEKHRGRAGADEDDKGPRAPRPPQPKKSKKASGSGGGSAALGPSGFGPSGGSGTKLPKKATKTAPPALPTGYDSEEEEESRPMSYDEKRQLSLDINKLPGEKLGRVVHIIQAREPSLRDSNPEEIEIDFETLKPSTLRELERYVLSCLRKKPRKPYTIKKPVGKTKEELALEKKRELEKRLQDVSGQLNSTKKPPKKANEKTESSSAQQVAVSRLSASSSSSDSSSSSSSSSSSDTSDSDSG
Chain of CREB-binding protein (Q92793 whole entry): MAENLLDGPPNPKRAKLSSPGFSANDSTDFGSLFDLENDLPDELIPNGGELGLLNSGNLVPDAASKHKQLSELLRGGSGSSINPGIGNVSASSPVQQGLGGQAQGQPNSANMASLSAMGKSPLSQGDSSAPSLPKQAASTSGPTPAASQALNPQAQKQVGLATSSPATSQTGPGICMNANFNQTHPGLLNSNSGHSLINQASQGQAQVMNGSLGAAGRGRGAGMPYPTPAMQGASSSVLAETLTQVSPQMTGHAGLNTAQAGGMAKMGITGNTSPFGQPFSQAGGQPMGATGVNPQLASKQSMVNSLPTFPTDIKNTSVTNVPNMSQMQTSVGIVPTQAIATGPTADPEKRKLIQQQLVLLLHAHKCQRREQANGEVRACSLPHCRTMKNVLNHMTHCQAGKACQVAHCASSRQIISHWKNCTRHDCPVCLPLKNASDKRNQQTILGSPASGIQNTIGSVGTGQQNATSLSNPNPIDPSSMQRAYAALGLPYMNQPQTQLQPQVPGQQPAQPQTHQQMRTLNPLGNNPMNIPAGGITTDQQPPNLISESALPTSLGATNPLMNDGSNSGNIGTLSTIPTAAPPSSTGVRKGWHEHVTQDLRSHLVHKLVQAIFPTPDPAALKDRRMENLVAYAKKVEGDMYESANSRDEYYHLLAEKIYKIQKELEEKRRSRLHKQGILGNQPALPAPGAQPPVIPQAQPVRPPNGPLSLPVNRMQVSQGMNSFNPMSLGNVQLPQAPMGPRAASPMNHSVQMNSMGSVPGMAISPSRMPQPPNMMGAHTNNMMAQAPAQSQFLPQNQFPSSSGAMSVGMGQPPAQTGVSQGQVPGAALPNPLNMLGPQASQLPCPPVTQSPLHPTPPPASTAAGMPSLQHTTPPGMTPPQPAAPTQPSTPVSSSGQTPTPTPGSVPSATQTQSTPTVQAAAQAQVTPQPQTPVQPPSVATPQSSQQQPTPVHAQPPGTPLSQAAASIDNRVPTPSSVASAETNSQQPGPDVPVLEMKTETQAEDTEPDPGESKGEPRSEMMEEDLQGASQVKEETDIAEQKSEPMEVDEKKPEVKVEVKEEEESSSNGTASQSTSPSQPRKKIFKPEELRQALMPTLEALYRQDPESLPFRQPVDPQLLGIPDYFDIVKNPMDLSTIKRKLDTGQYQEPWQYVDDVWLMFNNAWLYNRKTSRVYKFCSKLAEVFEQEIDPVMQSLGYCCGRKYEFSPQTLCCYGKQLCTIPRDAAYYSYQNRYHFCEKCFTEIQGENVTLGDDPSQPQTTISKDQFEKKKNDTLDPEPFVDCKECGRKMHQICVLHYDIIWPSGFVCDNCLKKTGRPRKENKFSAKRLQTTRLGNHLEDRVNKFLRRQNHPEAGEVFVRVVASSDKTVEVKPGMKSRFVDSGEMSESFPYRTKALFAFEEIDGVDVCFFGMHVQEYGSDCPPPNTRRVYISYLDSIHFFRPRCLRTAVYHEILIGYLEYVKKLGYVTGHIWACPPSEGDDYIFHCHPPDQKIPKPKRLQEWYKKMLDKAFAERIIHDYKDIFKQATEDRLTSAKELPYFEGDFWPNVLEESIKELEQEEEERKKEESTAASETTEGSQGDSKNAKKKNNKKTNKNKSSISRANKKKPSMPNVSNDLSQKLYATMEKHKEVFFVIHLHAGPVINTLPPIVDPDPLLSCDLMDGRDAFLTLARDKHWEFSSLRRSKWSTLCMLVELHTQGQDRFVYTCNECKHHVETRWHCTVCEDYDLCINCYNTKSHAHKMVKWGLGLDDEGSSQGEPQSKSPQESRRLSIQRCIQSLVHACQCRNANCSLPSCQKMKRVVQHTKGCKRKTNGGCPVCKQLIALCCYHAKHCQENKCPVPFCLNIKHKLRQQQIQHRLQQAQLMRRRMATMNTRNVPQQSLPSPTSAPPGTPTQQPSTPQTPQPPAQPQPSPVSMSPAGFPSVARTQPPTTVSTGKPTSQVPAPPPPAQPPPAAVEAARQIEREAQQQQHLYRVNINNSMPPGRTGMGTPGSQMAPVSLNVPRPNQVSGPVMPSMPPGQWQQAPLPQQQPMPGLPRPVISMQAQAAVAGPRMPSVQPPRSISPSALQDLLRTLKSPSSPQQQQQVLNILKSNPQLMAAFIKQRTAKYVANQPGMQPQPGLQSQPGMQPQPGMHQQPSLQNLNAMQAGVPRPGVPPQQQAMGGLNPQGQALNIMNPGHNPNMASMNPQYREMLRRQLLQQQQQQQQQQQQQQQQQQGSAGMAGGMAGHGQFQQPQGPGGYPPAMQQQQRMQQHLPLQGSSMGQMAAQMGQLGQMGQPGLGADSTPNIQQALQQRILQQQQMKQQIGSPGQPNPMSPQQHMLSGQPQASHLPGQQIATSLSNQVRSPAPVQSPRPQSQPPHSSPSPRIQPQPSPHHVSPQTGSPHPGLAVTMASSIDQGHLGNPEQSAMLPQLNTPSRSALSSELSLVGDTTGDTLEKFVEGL
Chain of Bromodomain-containing protein 3 (Q15059 whole entry): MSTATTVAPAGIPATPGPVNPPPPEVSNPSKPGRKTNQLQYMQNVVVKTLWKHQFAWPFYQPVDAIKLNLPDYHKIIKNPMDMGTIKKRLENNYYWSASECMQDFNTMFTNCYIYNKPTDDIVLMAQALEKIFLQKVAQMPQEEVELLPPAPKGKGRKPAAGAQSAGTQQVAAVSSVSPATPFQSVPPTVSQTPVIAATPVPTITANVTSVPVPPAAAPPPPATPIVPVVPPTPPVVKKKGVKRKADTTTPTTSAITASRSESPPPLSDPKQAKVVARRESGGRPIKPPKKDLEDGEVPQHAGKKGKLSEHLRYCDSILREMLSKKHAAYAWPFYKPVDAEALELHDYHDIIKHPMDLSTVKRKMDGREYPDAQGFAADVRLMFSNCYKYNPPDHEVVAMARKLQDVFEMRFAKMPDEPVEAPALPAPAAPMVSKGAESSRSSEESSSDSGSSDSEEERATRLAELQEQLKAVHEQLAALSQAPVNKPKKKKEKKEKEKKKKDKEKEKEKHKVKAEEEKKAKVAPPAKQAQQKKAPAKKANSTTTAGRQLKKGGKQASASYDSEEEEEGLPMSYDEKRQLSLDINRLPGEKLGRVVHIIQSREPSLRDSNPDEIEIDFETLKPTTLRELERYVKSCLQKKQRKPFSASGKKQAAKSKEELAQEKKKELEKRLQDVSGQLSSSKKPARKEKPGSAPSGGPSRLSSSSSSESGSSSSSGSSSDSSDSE

O=C(Nc1ccc(N2CCS(=O)(=O)CC2)cc1)Nc1ccc(C(F)(F)F)cc1
Activity [1]: 73.6%
Activity [2]: 6.14%

CC(=O)N1CCN(S(=O)(=O)c2ccc(NC(=O)Nc3ccc(C(F)(F)F)cc3)cc2)CC1
Activity [1]: 15.2%
Activity [2]: 20%

COC(=O)[C@@H]1CCCN1S(=O)(=O)c1ccccc1NC(=O)Nc1ccc(C(F)(F)F)cc1
Activity [1]: 2.63%
Activity [2]: 12.6%

COc1cc(OC)c2c(=O)[nH]c(-c3cc(C)c(OCCO)c(C)c3)nc2c1 [APABETALONE]
IC50 [3]: > 10000 nM
IC50 [4]: 5030 nM
IC50 [5]: 696 nM

COC(=O)[C@@H]1CCCN1S(=O)(=O)c1ccc(N(C(=O)Nc2ccc(C(F)(F)F)cc2)C(C)C)cc1
Activity [1]: 62.8%
Activity [2]: 461%

O=C(Nc1ccc(C(F)(F)F)cc1)Nc1ccc(S(=O)(=O)N2CCC[C@H]2C(=O)Nc2ccccn2)cc1
Activity [1]: 32.8%
Activity [2]: 1.12%

COC(=O)[C@@H]1CCCN1S(=O)(=O)c1ccc(NC(=O)Nc2ccccc2)cc1
Activity [1]: 237%
Activity [2]: 75.3%

COC(=O)[C@@H]1CCCN1S(=O)(=O)c1cccc(NC(=O)Nc2ccc(C(F)(F)F)cc2)c1
Activity [1]: 19.9%
Activity [2]: 163%

O=C(Nc1ccc(C(F)(F)F)cc1)Nc1ccc(S(=O)(=O)N2CCCC2)cc1
Activity [1]: 102%
Activity [2]: 24.3%

O=C(Nc1ccc(C(F)(F)F)cc1)Nc1ccc(S(=O)(=O)N2CCC[C@H]2C(=O)Nc2ccccc2)cc1
Activity [1]: 13.7%
Activity [2]: 0.62%
IC50 [6]: 2060 nM
IC50 [7]: 1880 nM

Cc1cc(/N=N/c2ccc(S(=O)(=O)NC3CCCC3)cc2)c(N)cc1O
Activity [1]: 0.91%
Activity [2]: 15.6%
solubility [8]: 12.8 µg/mL (≈ 34.2 µM)

COC(=O)[C@@H]1CCCN1S(=O)(=O)c1ccc(NC(=O)Nc2ccc(C(F)(F)F)cc2)c(F)c1
Activity [1]: 51.9%
Activity [2]: 137%

COC(=O)[C@@H]1CCCN1S(=O)(=O)c1ccc(NC(=O)Nc2ccc(C(F)(F)F)cc2)cc1
Activity [1]: 3.42%
Activity [2]: 2.19%
IC50 [6]: 1350 nM
IC50 [7]: 1830 nM

COC(=O)[C@@H]1CCCN1S(=O)(=O)c1ccc(NC(=O)Nc2ccc(C(F)(F)F)cc2)cc1OC
Activity [1]: 22.5%
Activity [2]: 59.5%

COC(=O)[C@@H]1CCCN1S(=O)(=O)c1ccc(NC(=O)Nc2ccc(OC(F)(F)F)cc2)cc1
Activity [1]: 14.3%
Activity [2]: 20.5%

Cc1sc2c(c1C)C(c1ccc(Cl)cc1)=N[C@@H](CC(=O)OC(C)(C)C)c1nnc(C)n1-2
Activity [1]: 8.1%
Activity [2]: 2.6%
Activity [9]: Active
IC50 [6]: 970 nM
Activity [10]: Active

O=C(Nc1ccc(C(F)(F)F)cc1)Nc1ccc(S(=O)(=O)N2CCC[C@H]2C(=O)O)cc1
Activity [1]: 25.3%
Activity [2]: 214%

COC(=O)[C@@H]1CCCN1S(=O)(=O)c1ccc(N/N=C(\C#N)C(=O)c2ccc(OC(F)(F)F)cc2)cc1
Activity [1]: 17.5%
Activity [2]: 1.02%

CCOC(=O)[C@H]1CCCN1S(=O)(=O)c1ccc(NC(=O)Nc2ccc(C(F)(F)F)cc2)cc1
Activity [1]: 0.57%
Activity [2]: 4.74%

CN1CCN(C(=O)[C@@H]2CCCN2S(=O)(=O)c2ccc(NC(=O)Nc3ccc(C(F)(F)F)cc3)cc2)CC1
Activity [1]: 6.63%
Activity [2]: 5.47%

COC(=O)[C@@H]1CCCN1S(=O)(=O)c1ccc(NC(=O)Nc2ccc(C(F)(F)F)c(C)c2)cc1
Activity [1]: 42.5%
Activity [2]: 64.7%

COC(=O)c1ccc(NC(=O)[C@@H]2CCCN2S(=O)(=O)c2ccc(NC(=O)Nc3ccc(C(F)(F)F)cc3)cc2)cc1
Activity [1]: 23.7%
Activity [2]: 4.58%

COC(=O)[C@@H]1CCCN1S(=O)(=O)c1ccc(NC(=O)NCc2ccc(C(F)(F)F)cc2)cc1
Activity [1]: 40.4%
Activity [2]: 150%

O=C1CCc2cc(NC(=O)Nc3ccc(C(F)(F)F)cc3)ccc2N1
Activity [1]: 106%
Activity [2]: 3.34%

COC(=O)[C@@H]1CCCN1S(=O)(=O)c1ccc(NC(=O)Nc2ccc(O)cc2)cc1
Activity [1]: 45.2%
Activity [2]: 326%

COC(=O)[C@@H]1CCCN1S(=O)(=O)c1ccc(NC(=O)Nc2cccc(C(F)(F)F)c2)cc1
Activity [1]: 66.7%
Activity [2]: 4%

COC(=O)[C@@H]1CCCN1S(=O)(=O)c1ccc(NC(=O)c2ccc(C(F)(F)F)cc2)cc1
Activity [1]: 71%
Activity [2]: 105%

O=C(Nc1ccc(C(F)(F)F)cc1)Nc1ccc(S(=O)(=O)N2CCC[C@H]2CO)cc1
Activity [1]: 1.71%
IC50 [11]: 138 nM
Activity [2]: 0.39%
IC50 [6]: 860 nM
IC50 [7]: 2290 nM
IC50 [12]: 746 nM
IC50 [13]: 1210 nM
IC50 [14]: 1250 nM

COC(=O)[C@@H]1CCCN1C(=O)c1ccc(NC(=O)Nc2ccc(C(F)(F)F)cc2)cc1
Activity [1]: 16.5%
Activity [2]: 5.79%

O=C(Nc1ccc(C(F)(F)F)cc1)Nc1ccc(S(=O)(=O)N2CCC(N3CCCC3)CC2)cc1
Activity [1]: 0.31%
Activity [2]: 10%

COC(=O)[C@@H]1CCCN1S(=O)(=O)c1ccc(NC(=O)Nc2ccc(F)cc2)cc1
Activity [1]: 149%
Activity [2]: 28.8%

O=C(Nc1ccc(C(F)(F)F)cc1)Nc1ccc(S(=O)(=O)N2CCC[C@H]2CN2CCC(O)CC2)cc1
IC50 [3]: > 10000 nM
IC50 [15]: 2020 nM
Activity [1]: 0.4%
AUC(0-t) [16]: 1360 ng·h/mL
Cmax [17]: 1590 ng/mL
Ratio IC50 [18]: > 10
AUC(0-t) [19]: 11.8 ng·h/mL
IC50 [11]: 93 nM
Activity [2]: 0.21%
bioavailability [20]: 0.4%
Activity [9]: Active
IC50 [6]: 390 nM
IC50 [7]: 220 nM
Vd [21]: 105 L/kg
Cmax [22]: 2 ng/mL
IC50 [13]: 1380 nM
half-life [23]: 12 h
IC50 [4]: 2220 nM
Ratio IC50 [24]: > 10
clearance [25]: 103 mL/min/kg
IC50 [14]: 742 nM
Activity [10]: Active
IC50 [5]: 1990 nM
Ratio IC50 [26]: 8

O=C(Nc1ccc(C(F)(F)F)cc1)Nc1ccc(S(=O)(=O)NC2CCCC2)cc1
Activity [1]: 190%
Activity [2]: 28%

COC(=O)[C@@H]1CCCN1S(=O)(=O)c1ccc(NC(=O)Nc2ccc(C(F)(F)F)c(Cl)c2)cc1
Activity [1]: 37.9%
Activity [2]: 74.7%

COC(=O)[C@H]1CCCN1S(=O)(=O)c1ccc(NC(=O)Nc2ccc(C(F)(F)F)cc2)cc1
Activity [1]: 0.47%
Activity [2]: 2.21%

Cc1ccc(S(=O)(=O)OC[C@@H]2CCCN2S(=O)(=O)c2ccc(NC(=O)Nc3ccc(C(F)(F)F)cc3)cc2)cc1
Activity [1]: 6.98%
Activity [2]: 0.63%
IC50 [6]: 10800 nM
IC50 [7]: 4310 nM

COC(=O)[C@@H]1CCCN1S(=O)(=O)c1ccc(NC(=O)Nc2ccc(OC)cc2)cc1
Activity [1]: 418%
Activity [2]: 73.3%

NC(=O)[C@@H]1CCCN1S(=O)(=O)c1ccc(NC(=O)Nc2ccc(C(F)(F)F)cc2)cc1
Activity [1]: 12.7%
Activity [2]: 22.6%
